# In ChEMBL document CHEMBL2396589, “Remarkable antioxidant properties of a series of hydroxy-3-arylcoumarins” (Bioorg Med Chem, 2013):
# How the values were obtained:
# [1] = tested on: Radical scavenging activity; assay: Antioxidant activity assessed as DPPH radical scavenging activity at 1 mM after 5 mins by ESR spectrometric analysis; format: functional
# Summary of the method: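 Reaction mixtures held DPPH and test compound, each at 1.0 mM, both made up in acetonitrile. A control lacked compound. ESR signal was recorded 5 min after mixing at 9.81 GHz with 20 mW microwave power, 0.95 G modulation amplitude and 59 db receiver gain. Values are given as % DPPH scavenging.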
# [2] = Antioxidant activity assessed as inhibition of AAPH-induced peroxyl radical formation at 0.3 to 2 uM preincubated for 15 mins followed by AAPH addition measured every 1 min for 120 mins by ORAC-FL assay relative to trolox; format: functional
# Summary of the method: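 Fluorescein (70 nM final) and compound (0.3–2 µM, in methanol) were mixed in 75 mM sodium phosphate pH 7.4 and pre-incubated 15 min at 37 °C. AAPH (18 mM final) was then added. Fluorescence (ex 485, em 528 nm) was read every minute for 120 min. Net AUC was taken after subtracting a methanol blank and expressed relative to trolox. Triplicates, at least three independent assays.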
# [3] = Antioxidant activity assessed as hydroxyl radical scavenging activity at 4 mM after 5 mins by ESR spectrometric analysis; format: functional
# Summary of the method: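 Hydroxyl radicals came from a non-catalytic Fenton-type system: DMF, NaOH (3 mM), DMPO spin trap (30 mM final) and 30% H2O2, with compound at 4 mM final. The DMPO-OH adduct was read by X-band ESR (9.7 GHz) at room temperature 5 min after mixing. A control without antioxidant was included. Values are given as % scavenging.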
# [4] = Antioxidant activity assessed as superoxide radical scavenging activity at 30 uM by cyclic voltammetric analysis; format: functional
# Summary of the method: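 Cyclic voltammetry was run at room temperature with a three-electrode cell in DMSO, with compound at 30 µM final. Scavenging (%) was calculated as [(Ipc blank − Ipc aox)/Ipc blank] × 100 from the cathodic peak current without and with compound. Three replicates; significance was set at p < 0.05.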
# [5] = Antioxidant activity assessed as inhibition of AAPH-induced peroxyl radical formation by ORAC-FL assay relative to trolox; format: functional
# Summary of the method: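 Peroxyl scavenging in 75 mM sodium phosphate buffer pH 7.4 with fluorescein (70 nM final), using test compounds in methanol from 0.3 to 2 units. The mix was pre-incubated 15 min at 37 °C, then AAPH (18 mM final) was added. Fluorescence (ex 485, em 528 nm) was read every 1 min for 120 min. Net AUC was taken against a methanol blank and expressed relative to trolox standards. Triplicates, ≥3 independent runs.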
# [6] = tested on: Radical scavenging activity; assay: Antioxidant activity assessed as DPPH radical scavenging activity measured at 5 mins by ESR spectrometric analysis
smiles,measurement,setting,value
Cc1cccc2cc(-c3ccc(O)c(O)c3)c(=O)oc12,Activity,[1],66.7%
same,fold change (FC),[2],5.7
same,Activity,[3],100%
same,Activity,[4],77.3%
Cc1ccc2oc(=O)c(-c3ccccc3O)cc2c1,Activity,[1],10.6%
same,fold change (FC),[2],8.4
same,Activity,[3],100%
same,Activity,[4],25%
Cc1ccc(-c2cc3cccc(O)c3oc2=O)cc1,Activity,[1],28.6%
same,fold change (FC),[2],6.3
same,Activity,[3],16%
same,Activity,[4],17.4%
Cc1cccc2cc(-c3cc(O)cc(O)c3)c(=O)oc12,Activity,[1],11.2%
same,fold change (FC),[2],5.5
same,Activity,[3],75%
same,Activity,[4],22.6%
Cc1ccc2oc(=O)c(-c3cccc(O)c3)cc2c1,Activity,[1],3.4%
same,fold change (FC),[2],6.7
same,Activity,[3],5.2%
same,Activity,[4],17.5%
Oc1cc(O)c2c(c1)OC(c1ccc(O)c(O)c1)C(O)C2 (stereo not given),fold change (FC),[5],6.76
same,Activity,[6],44.5%
Cc1ccc2oc(=O)c(-c3ccc(O)c(O)c3)cc2c1,Activity,[1],28.3%
same,fold change (FC),[2],5.3
same,Activity,[3],6.05%
same,Activity,[4],28.9%
O=c1oc2c(O)cccc2cc1-c1ccc(O)cc1,Activity,[1],65.9%
same,fold change (FC),[2],13.5
same,Activity,[3],100%
same,Activity,[4],71.5%
Cc1cccc2cc(-c3cc(O)c(O)c(O)c3)c(=O)oc12,Activity,[1],100%
same,fold change (FC),[2],5.3
same,Activity,[3],100%
same,Activity,[4],76.5%
O=c1c(O)c(-c2ccc(O)c(O)c2)oc2cc(O)cc(O)c12,fold change (FC),[5],7.28
same,Activity,[6],20%
Cc1ccc2oc(=O)c(-c3ccc(O)cc3)cc2c1,Activity,[1],27.7%
same,fold change (FC),[2],6.1
same,Activity,[3],100%
same,Activity,[4],17.4%
